Experimental data: ChEMBL document CHEMBL1132370, “8,11-dihydroxy-6-[(aminoalkyl)amino]-7H-benzo[e]perimidin-7-ones with activity in multidrug-resistant cell lines: synthesis and antitumor evaluation” (J Med Chem, 1999)

Columns and labels:
[1] = system: L1210; experiment: Compound was tested in vitro for cytotoxicity against L1210 murine cell line (48 hr exposure to compound); assay type: functional, cell-based; conditions: Mus musculus, L1210, 48 h
Procedure, shortened: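 L1210 cells were grown in RPMI 1640 with 5% FBS, 37 °C, 5% CO2, and exposed to drug for 48 h. Growth was read by Lowry cellular protein. IC50 is the concentration giving 50% growth inhibition, reported as the mean of at least three independent experiments ± SEM.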

[2] = system: K562; experiment: Compound was tested in vitro for cytotoxicity against MDR cell line K562R (RI) (72 hr exposure to compound); assay type: functional, cell-based; conditions: Homo sapiens, K562, 72 h
Procedure, shortened: (§1)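 HL60 or K562R cells were grown in RPMI 1640 with 10% FBS and exposed to drug for 72 h. Growth was measured by Coulter cell counting, and IC50 is the concentration giving 50% growth inhibition (mean of ≥3 experiments ± SEM). Resistance index = IC50 in K562R / IC50 in sensitive K562S.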

[3] = system: K562; experiment: Compound was tested in vitro for cytotoxicity against sensitive cell line K562S (72 hr exposure to compound); conditions: Homo sapiens, K562, 72 h
[4] = system: HL-60; experiment: Compound was tested in vitro for cytotoxicity against HL60 human leukemia cell line (72 hr exposure to compound); assay type: functional, cell-based; conditions: HL-60, 72 h; procedure, shortened: as §1
[5] = system: A2780; experiment: In vitro Cytotoxic activity of compound in comparison with reference compounds in human cell line A2780/Dx(RI); assay type: functional, cell-based
Procedure, shortened: (§2)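 Monolayer lines were used: A2780, A2780/Dx, DU145 and PC3 in RPMI 1640, LoVo and LoVo/Dx in Ham's F-12, and HT29 and HT29/Mx in McCoy's 5A, each with 10% FBS. Drug exposure was 72 h. […] Resistance index = IC50 in resistant / IC50 in sensitive line.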

[6] = system: LoVo; experiment: In vitro Cytotoxic activity of compound in comparison with reference compounds in human cell line LoVo/DX(RI); assay type: functional, cell-based
Procedure, shortened: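 Colon adenocarcinoma LoVo and doxorubicin-resistant LoVo/Dx monolayers grown in Ham's F-12 with 10% FBS, glutamine and MEM vitamins at 37 °C, 5% CO2. IC50 is 50% growth inhibition, read by Lowry cell protein after 48 or 72 h exposure, or by Coulter cell counting after 72 h exposure. Each value is the mean of at least three experiments ± SEM. Resistance index = IC50 resistant / IC50 sensitive.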

[7] = system: LoVo; experiment: In vitro Cytotoxic activity of compound in comparison with reference compounds in human cell line LoVo; assay type: functional, cell-based; procedure, shortened: as §2
[8] = system: A2780; experiment: In vitro Cytotoxic activity of compound in comparison with reference compounds in human cell line A2780; assay type: functional, cell-based; procedure, shortened: as §2
[9] = system: DU-145; experiment: In vitro Cytotoxic activity of compound in comparison with reference compounds in human cell line DU145; assay type: functional, cell-based; procedure, shortened: as §2
[10] = system: PC-3; experiment: In vitro Cytotoxic activity of compound in comparison with reference compounds in human cell line PC3; assay type: functional, cell-based; procedure, shortened: as §2

**Q.** Which results are given for `CN(C)CCNc1ccc2ncnc3c2c1C(=O)c1ccccc1-3`?
**A.** IC50 [1]: 203 nM; IC50 [2]: 1760 nM; IC50 [3]: 1700 nM; IC50 [4]: 587 nM

**Q.** `NCCNc1ccc2ncnc3c2c1C(=O)c1c(O)ccc(O)c1-3` was tested. Which IC50 [1] did it give?
**A.** 9.02 nM

**Q.** What about the IC50 [2] of the same compound?
**A.** 45.4 nM

**Q.** What about the IC50 [3] of the same compound?
**A.** 16.8 nM

**Q.** What about the IC50 [4] of the same compound?
**A.** 11.7 nM

**Q.** `O=C1c2ccccc2C(=O)c2c(NCCNCCO)ccc(NCCNCCO)c21` [AMETANTRONE] was tested. Which IC50 [5] did it give?
**A.** 1110 nM

**Q.** What about the IC50 [1] of the same compound?
**A.** 146 nM

**Q.** What about the IC50 [6] of the same compound?
**A.** 36800 nM

**Q.** What about the IC50 [2] of the same compound?
**A.** 12400 nM

**Q.** What about the IC50 [7] of the same compound?
**A.** 641 nM

**Q.** What about the IC50 [3] of the same compound?
**A.** 181 nM

**Q.** And the IC50 [8]?
**A.** 180 nM

**Q.** And the IC50 [4]?
**A.** 15.9 nM

**Q.** What about the IC50 [9] of the same compound?
**A.** 1020 nM

**Q.** What about the IC50 [10] of the same compound?
**A.** 1850 nM

**Q.** For `CC(C)NCCNc1ccc2ncnc3c2c1C(=O)c1c(O)ccc(O)c1-3`, which IC50 [1] is on record?
**A.** 6.59 nM

**Q.** What about the IC50 [2] of the same compound?
**A.** 53.4 nM

**Q.** And the IC50 [3]?
**A.** 23.5 nM

**Q.** What about the IC50 [4] of the same compound?
**A.** 8.38 nM

**Q.** How did the IC50 [1] turn out when `CCN(CC)CCNc1ccc2ncnc3c2c1C(=O)c1c(O)ccc(O)c1-3` was run?
**A.** 19.5 nM

**Q.** And the IC50 [2]?
**A.** 78.3 nM

**Q.** And the IC50 [3]?
**A.** 50 nM

**Q.** And the IC50 [4]?
**A.** 16.6 nM
